The results in this text go back to ChEMBL document CHEMBL1149099, “Comparative in vivo stability of copper-64-labeled cross-bridged and conventional tetraazamacrocyclic complexes” (J Med Chem, 2004).

The species entered for series [1] is Rattus norvegicus. The experiment in a line: Biodistribution of radiolabeled compound in rat muscle after 5 min activity expressed as %ID/Organ. In kind it is ADME, organism-based, Muscle tissue. The conditions noted are these: in vivo. In outline: (§1)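 Mature female Sprague-Dawley rats (180–200 g) each received the 64Cu complex diluted with saline, about 15 μCi in 150 μL. Groups were sacrificed at 5 min, 30 min, 2 h and 24 h postinjection. Organs were excised, weighed and gamma-counted. %ID/organ was calculated against a weighed, counted standard.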

For series [2], the species on record is Rattus norvegicus. The experiment in a line: Biodistribution of radiolabeled compound in rat blood after 24 hr activity expressed as %ID/Organ. It counts as ADME, organism-based. The conditions noted are these: in vivo. In outline: as §1
The species named for series [3] is Rattus norvegicus. The series can be described thus: Biodistribution of radiolabeled compound in rat blood after 2 hr activity expressed as %ID/Organ. In kind it is ADME, organism-based. The conditions noted are these: in vivo. In outline:
as §1

The species entered for series [4] is Rattus norvegicus. The series can be described thus: Biodistribution of radiolabeled compound in rat blood after 30 min activity expressed as %ID/Organ. In kind it is ADME, organism-based. Conditions: in vivo, 0.5 h. In outline:
as §1

Series [5] is filed under the species Rattus norvegicus. The experiment in a line: Biodistribution of radiolabeled compound in rat blood after 5 min activity expressed as %ID/Organ. It counts as ADME, organism-based. The conditions noted are these: in vivo. The gist of the method: as §1
Series [6] is filed under the species Rattus norvegicus. The series can be described thus: Biodistribution of radiolabeled compound in rat bone after 24 hr activity expressed as %ID/Organ. The conditions noted are these: in vivo. It counts as ADME, organism-based, Bone element. The gist of the method: as §1
The species entered for series [7] is Rattus norvegicus. The series can be described thus: Biodistribution of radiolabeled compound in rat bone after 2 hr activity expressed as %ID/Organ. In kind it is ADME, organism-based, Bone element. The conditions noted are these: in vivo. In outline:
as §1

The species named for series [8] is Rattus norvegicus. The series can be described thus: Biodistribution of radiolabeled compound in rat bone after 30 min activity expressed as %ID/Organ. It counts as ADME, organism-based, Bone element. The conditions noted are these: in vivo, 0.5 h. The gist of the method:
as §1

The species entered for series [9] is Rattus norvegicus. The series can be described thus: Biodistribution of radiolabeled compound in rat brain after 24 hr activity expressed as %ID/Organ. The conditions noted are these: in vivo. In kind it is ADME, organism-based. In outline: as §1
The species entered for series [10] is Rattus norvegicus. The experiment in a line: Biodistribution of radiolabeled compound in rat brain after 2 hr activity expressed as %ID/Organ. In kind it is ADME, organism-based. The conditions noted are these: in vivo. In outline: as §1
For series [11], the species on record is Rattus norvegicus. The series can be described thus: Biodistribution of radiolabeled compound in rat brain after 30 min activity expressed as %ID/Organ. It counts as ADME, organism-based. Conditions: in vivo, 0.5 h. The gist of the method: as §1
For series [12], the species on record is Rattus norvegicus. The series can be described thus: Biodistribution of radiolabeled compound in rat brain after 5 min activity expressed as %ID/Organ. In kind it is ADME, organism-based. The conditions noted are these: in vivo. In outline:
as §1

For series [13], the species on record is Rattus norvegicus. The series can be described thus: Biodistribution of radiolabeled compound in rat fat after 24 hr activity expressed as %ID/Organ. It counts as ADME, organism-based, Adipose tissue. Conditions: in vivo. In outline: as §1
The species entered for series [14] is Rattus norvegicus. The series can be described thus: Biodistribution of radiolabeled compound in rat fat after 2 hr activity expressed as %ID/Organ. It counts as ADME, organism-based, Adipose tissue. Conditions: in vivo. In outline:
as §1

Series [15] is filed under the species Rattus norvegicus. The series can be described thus: Biodistribution of radiolabeled compound in rat fat after 30 min activity expressed as %ID/Organ. It counts as ADME, organism-based, Adipose tissue. Conditions: in vivo, 0.5 h. In outline: as §1
For series [16], the species on record is Rattus norvegicus. The experiment in a line: Biodistribution of radiolabeled compound in rat fat after 5 min activity expressed as %ID/Organ. Conditions: in vivo. In kind it is ADME, organism-based, Adipose tissue. In outline:
as §1

The species entered for series [17] is Rattus norvegicus. The experiment in a line: Biodistribution of radiolabeled compound in rat kidney after 5 min activity expressed as %ID/Organ. It counts as ADME, organism-based. Conditions: in vivo. In outline: as §1
Series [18] is filed under the species Rattus norvegicus. The series can be described thus: Biodistribution of radiolabeled compound in rat liver after 24 hr activity expressed as %ID/Organ. In kind it is ADME, organism-based. Conditions: in vivo. In outline:
as §1

Series [19] is filed under the species Rattus norvegicus. The series can be described thus: Biodistribution of radiolabeled compound in rat liver after 2 hr activity expressed as %ID/Organ. In kind it is ADME, organism-based. The conditions noted are these: in vivo. The gist of the method:
as §1

The species named for series [20] is Rattus norvegicus. The experiment in a line: Biodistribution of radiolabeled compound in rat liver after 30 min activity expressed as %ID/Organ. In kind it is ADME, organism-based. The conditions noted are these: in vivo, 0.5 h. The gist of the method:
as §1

The species entered for series [21] is Rattus norvegicus. The experiment in a line: Biodistribution of radiolabeled compound in rat lung after 24 hr activity expressed as %ID/Organ. In kind it is ADME, organism-based. The conditions noted are these: in vivo. In outline:
as §1

The species entered for series [22] is Rattus norvegicus. The experiment in a line: Biodistribution of radiolabeled compound in rat lung after 2 hr activity expressed as %ID/Organ. In kind it is ADME, organism-based. Conditions: in vivo. In outline:
as §1

For series [23], the species on record is Rattus norvegicus. The series can be described thus: Biodistribution of radiolabeled compound in rat lung after 30 min activity expressed as %ID/Organ. It counts as ADME, organism-based. The conditions noted are these: in vivo, 0.5 h. In outline: as §1
The species named for series [24] is Rattus norvegicus. The series can be described thus: Biodistribution of radiolabeled compound in rat lung after 5 min activity expressed as %ID/Organ. In kind it is ADME, organism-based. Conditions: in vivo. In outline:
as §1

For series [25], the species on record is Rattus norvegicus. The series can be described thus: Biodistribution of radiolabeled compound in rat muscle after 24 hr activity expressed as %ID/Organ. It counts as ADME, organism-based, Muscle tissue. Conditions: in vivo. The gist of the method:
as §1

The species entered for series [26] is Rattus norvegicus. The series can be described thus: Biodistribution of radiolabeled compound in rat muscle after 2 hr activity expressed as %ID/Organ. It counts as ADME, organism-based, Muscle tissue. The conditions noted are these: in vivo. The gist of the method:
as §1

The species entered for series [27] is Rattus norvegicus. The experiment in a line: Biodistribution of radiolabeled compound in rat muscle after 30 min activity expressed as %ID/Organ. It counts as ADME, organism-based, Muscle tissue. The conditions noted are these: in vivo, 0.5 h. In outline:
as §1

For series [28], the species on record is Rattus norvegicus. The series can be described thus: Biodistribution of radiolabeled compound in rat heart after 24 hr activity expressed as %ID/Organ. It counts as ADME, organism-based. The conditions noted are these: in vivo. In outline:
as §1

The species named for series [29] is Rattus norvegicus. The series can be described thus: Biodistribution of radiolabeled compound in rat heart after 2 hr activity expressed as %ID/Organ. In kind it is ADME, organism-based. The conditions noted are these: in vivo. In outline:
as §1

The species named for series [30] is Rattus norvegicus. The experiment in a line: Biodistribution of radiolabeled compound in rat heart after 30 min activity expressed as %ID/Organ. Conditions: in vivo, 0.5 h. It counts as ADME, organism-based. The gist of the method: as §1
The species entered for series [31] is Rattus norvegicus. The series can be described thus: Biodistribution of radiolabeled compound in rat heart after 5 min activity expressed as %ID/Organ. Conditions: in vivo. In kind it is ADME, organism-based. In outline:
as §1

The species entered for series [32] is Rattus norvegicus. The experiment in a line: Biodistribution of radiolabeled compound in rat kidney after 24 hr activity expressed as %ID/Organ. In kind it is ADME, organism-based. The conditions noted are these: in vivo. The gist of the method:
as §1

For series [33], the species on record is Rattus norvegicus. The experiment in a line: Biodistribution of radiolabeled compound in rat kidney after 2 hr activity expressed as %ID/Organ. Conditions: in vivo. In kind it is ADME, organism-based. The gist of the method:
as §1

For series [34], the species on record is Rattus norvegicus. The series can be described thus: Biodistribution of radiolabeled compound in rat kidney after 30 min activity expressed as %ID/Organ. In kind it is ADME, organism-based. Conditions: in vivo, 0.5 h. In outline:
as §1

The species entered for series [35] is Rattus norvegicus. The series can be described thus: Biodistribution of radiolabeled compound in rat bone after 5 min activity expressed as %ID/Organ. In kind it is ADME, organism-based, Bone element. The conditions noted are these: in vivo. In outline:
as §1

Series [36] is filed under the species Rattus norvegicus. The series can be described thus: Biodistribution of radiolabeled compound in rat liver after 5 min activity expressed as %ID/Organ. It counts as ADME, organism-based. Conditions: in vivo. In outline:
as §1

The species named for series [37] is Rattus norvegicus. The series can be described thus: Biodistribution of radiolabeled compound in rat blood after 24 hr postinjection activity expressed as %ID/Organ. It counts as ADME, organism-based. Conditions: in vivo.
The species named for series [38] is Rattus norvegicus. The experiment in a line: Biodistribution of radiolabeled compound in rat liver after 24 hr postinjection activity expressed as %ID/Organ. In kind it is ADME, organism-based. Conditions: in vivo.
Series [39] is filed under the species Rattus norvegicus. The series can be described thus: Biodistribution of radiolabeled compound in rat kidney after 24 hr postinjection activity expressed as %ID/Organ. It counts as ADME, organism-based. The conditions noted are these: in vivo.

In the case of Cu-CB-DO2A, the Biodistribution in series [1] worked out at 18.27%; in [2], 0.14%; in series [3], 0.32%; in series [4] it was 3.79%; in series [5], 13.45%; in [6] it was 0.24%. In addition, the Biodistribution was 0.56% in [7]; 1.69% in series [8]; 0.002% in series [9]; 0.008% in series [10]; 0.036% in series [11]; 0.097% in series [12]. The Biodistribution in series [13] worked out at 0.12%; in [14] it was 0.22%; in series [15], 2.14%; in series [16] it was 3.99%; in [17], 2.64%; in series [18], 0.39%. The Biodistribution in series [19] is listed as 0.93%; in series [20], 1.47%; in [21], 0.019%; in [22] it was 0.044%; in series [23] it was 0.21%; in series [24] it was 0.72%. Also, the Biodistribution in [25] is reported as 0.28%; in series [26] it was 1.39%; in series [27], 6.42%; in series [28], 0.0065%; in series [29], 0.0095%; in [30], 0.067%. For the same substance, the Biodistribution came out at 0.22% in [31]; 0.064% in [32]; 0.44% in series [33]; 1.14% in [34]; 4.52% in [35]; 2.47% in [36].

For the substance Cu-CB-TE2A, the Biodistribution is reported as 0.032% in series [37], 0.14% in [38] and 0.064% in series [39].

Consider Cu-DOTA, for which the Biodistribution is 0.58% in series [37], 1.05% in series [38] and 0.54% in series [39].

Take Cu-TETA: the Biodistribution is on record as 0.21% in series [37], 0.49% in [38] and 0.21% in [39].
